Results from article PMC3312100 (Frontiers in Systems Neuroscience, 2012).
“Also recorded” adds a separate entry of the source.

How the values were obtained:
[1] = Fluorescence characterization; assay type: physicochemical; conditions: for Fluorescence emission intensity (in words): Figure 2, Appendix
Summary of the method: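 Test compound was dissolved at 10 mM in buffer (12.5 mM MgCl2, 100 mM NaCl, 75 mM Tris/HCl, pH 7.4). Absorption and emission spectra were recorded on a fluorometer at room temperature. Emission spectra used 405 nm excitation.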

[2] = molecular target: human histamine H3 receptor (Homo sapiens, UniProt Q9Y5N1); assay: [3H]Nα-methylhistamine competition binding assay, membranes of HEK-293 cells; conditions: for Selectivity for hH3R over hH1R and hH4R (in words): comparison of Ki values of Table 1
Summary of the method: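 Membranes came from HEK-293 cells stably expressing recombinant hH3R, with protein measured by Bradford. They were incubated with 2 nM [3H]Nα-methylhistamine and test compound from 0.01 nM to 100 μM at seven concentrations. Non-specific binding was defined with 10 μM pitolisant. Values are means of at least three independent experiments, each in triplicate.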

Sequence of human histamine H3 receptor (Q9Y5N1 whole entry): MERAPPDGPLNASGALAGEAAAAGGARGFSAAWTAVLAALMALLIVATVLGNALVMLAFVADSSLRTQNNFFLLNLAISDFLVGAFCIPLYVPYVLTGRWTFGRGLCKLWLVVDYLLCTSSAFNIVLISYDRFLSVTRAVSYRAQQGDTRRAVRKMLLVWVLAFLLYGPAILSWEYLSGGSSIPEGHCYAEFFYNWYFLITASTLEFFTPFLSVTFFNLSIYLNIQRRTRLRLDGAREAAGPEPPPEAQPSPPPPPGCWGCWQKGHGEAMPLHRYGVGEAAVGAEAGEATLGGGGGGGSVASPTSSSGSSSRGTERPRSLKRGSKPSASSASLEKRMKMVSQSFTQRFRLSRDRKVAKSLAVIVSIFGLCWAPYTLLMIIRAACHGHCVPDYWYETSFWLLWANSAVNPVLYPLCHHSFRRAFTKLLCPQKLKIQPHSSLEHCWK

Compound | Area of the fluorescence spectrum of emission [1] | Fluorescence emission intensity (in words) [1] | Affinity at the human histamine H3 receptor (in words) [2] | Selectivity for hH3R over hH1R and hH4R (in words) [2]
CN(C)c1ccc(/C=C2\CCc3cc(OCc4ccc(OCCCN5CCCCC5)cc4)ccc3C2=O)cc1 [Compound 9, (E)-2-(4-(Dimethylamino)benzylidene)-6-(4-(3-(piperidin-1-yl)propoxy)benzyloxy)-1-tetralone] | yellow area | most intense compound; also recorded: highest intensity of all synthesized compounds | highest affinity | most selective compound in the fluorescent chalcone series; also recorded: most human histamine H3 receptor selective
CN(C)c1ccc(/C=C2\CCc3ccc(OCCCN4CCCCC4)cc3C2=O)cc1 [Compound 4, (E)-2-(4-(Dimethylamino)benzylidene)-7-(3-(piperidin-1-yl)propoxy)-1-tetralone] | yellow area | – | – | –
CN(C)c1ccc(/C=C2\CCc3cc(OCCCN4CCCCC4)ccc3C2=O)cc1 [Compound 3, (E)-2-(4-(Dimethylamino)benzylidene)-6-(3-(piperidin-1-yl)propoxy)-1-tetralone] | yellow area | – | – | –
CN(C)c1ccc(/C=C/C=C2\CCc3cc(OCCCN4CCCCC4)ccc3C2=O)cc1 [Compound 5, (E)-2-((E)-3-(4-(Dimethylamino)phenyl)allylidene)-6-(3-(piperidin-1-yl)propoxy)-1-tetralone] | – | emits more intensive | – | less selective chalcone; also recorded: not as selective as compound 9
CN(C)c1ccc(/C=C2\CCc3ccc(OCc4ccc(OCCCN5CCCCC5)cc4)cc3C2=O)cc1 [Compound 10, (E)-2-(4-(Dimethylamino)benzylidene)-7-(4-(3-(piperidin-1-yl)propoxy)benzyloxy)-1-tetralone] | yellow area | – | – | –
O=C1CCCc2ccc(OCc3ccc(OCCCN4CCCCC4)cc3)cc21 [Compound 8, 7-(4-(3-(Piperidin-1-yl)propoxy)benzyloxy)-1-tetralone] | – | – | – | one of the highest selectivity
